The values that follow come from ChEMBL document CHEMBL5674890, “Selective inhibition of CBP/p300 HAT by A-485 results in suppression of lipogenesis and hepatic gluconeogenesis” (Cell Death Dis, 2020).

Activity calls are given as the source filed them. No cut-off for these calls is given here.

For experiment [1], the system named is Mus musculus. Briefly: Anti-obesity activity in C57BL/6 mouse supplemented with normal chow diet assessed effect on total lean mass at 20 mg/kg/day, ip administered for 1 week measured by EchoMRI live analysis. In kind it is functional, organism-based. As to conditions: time 1.0 weeks. The method in brief:
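Normal-chow male C57BL/6 mice, 8 weeks old, ip 20 mg·kg−1·day−1 daily for 7 days. Total lean and fat mass measured in live animals by EchoMRI. Mean ± SEM, n = 5–9.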

Experiment [2] concerns Mus musculus. Briefly: Anti-obesity activity in 6 hrs fasted C57BL/6 mouse supplemented with normal chow diet assessed as effect on fasting blood glucose at 20 mg/kg/day, ip administered for 1 week. To be noted: time 1.0 weeks. It is filed as functional, organism-based. The method in brief: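 8-week-old male C57BL/6 mice on normal chow, ip 20 mg·kg−1·day−1 for 7 days. Blood glucose measured randomly fed or after 6 h or 16 h fasting, as the line states. Mean ± SEM, n = 5–9.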

Experiment [3] deals with Mus musculus. Briefly: Anti-obesity activity in 16 hrs fasted C57BL/6 mouse supplemented with normal chow diet assessed as decrease in blood glucose level at 20 mg/kg/day, ip administered for 1 week measured after 30 mins by intraperitoneal glucose tolerance test. It is filed as functional, organism-based. To be noted: time 1.0 weeks. The method in brief:
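Male C57BL/6 mice on normal chow, 8 weeks old, given 20 mg·kg−1·day−1 ip daily for 7 days. After 16 h fasting, glucose 2 g/kg body weight ip; blood glucose read during the test. Mean ± SEM, n = 5–9; t test or ANOVA, P < 0.05.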

Experiment [4] concerns Mus musculus. Kind of experiment: Anti-obesity activity in C57BL/6 mouse supplemented with high fat diet assessed as effect on random blood glucose at 20 mg/kg/day, ip administered for 1 week. In kind it is functional, organism-based. As to conditions: time 1.0 weeks. In outline:
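Male C57BL/6 mice fed high-fat diet for 14 weeks from 5 weeks of age, then ip 20 mg·kg−1·day−1 for 7 days. Body weight, EchoMRI lean/fat mass, and random or 16 h-fasted blood glucose recorded, as the line states.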

Experiment [5] concerns Mus musculus. Briefly: Inhibition of lipogenesis in C57BL/6 mouse supplemented with normal chow diet assessed as effect on ACO mRNA expression at 20 mg/kg/day, ip administered for 1 week measured by RT-qPCR assay. In kind it is functional, organism-based. As to conditions: time 1.0 weeks. The method in brief: (§1)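 Eight-week-old male C57BL/6 mice on normal chow were given 20 mg·kg−1·day−1 ip daily for 7 days or vehicle. Epididymal WAT was collected. Lipogenic, adipogenic and fatty-acid-oxidation transcripts were quantified by Trizol extraction and SYBR Green RT-qPCR. FAS, ACC, PPARγ and C/EBPα protein were assessed by western blot. n = 5–9; mean ± SEM.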

Experiment [6] relates to Mus musculus. Briefly: Inhibition of lipogenesis in C57BL/6 mouse supplemented with normal chow diet assessed as effect on ACADVL mRNA expression at 20 mg/kg/day, ip administered for 1 week measured by RT-qPCR assay. To be noted: time 1.0 weeks. It is filed as functional, organism-based. In outline: as §1
(Quantitative PCR measures a nucleic acid by following its amplification.)

In experiment [7] the test system is Mus musculus. Briefly: Inhibition of lipogenesis in C57BL/6 mouse supplemented with normal chow diet assessed as decrease in LPL mRNA expression at 20 mg/kg/day, ip administered for 1 week measured measured by RT-qPCR assay. It is filed as functional, organism-based. As to conditions: time 1.0 weeks. In outline: as §1
For experiment [8], the system named is Mus musculus. Kind of experiment: Inhibition of lipogenesis in C57BL/6 mouse supplemented with normal chow diet assessed as decrease in PPARgamma protein expression at 20 mg/kg/day, ip administered for 1 week measured measured by western blot analysis. It is filed as functional, organism-based. To be noted: time 1.0 weeks. In outline: as §1
In general terms: A western blot detects proteins with antibodies after separation by electrophoresis.

Experiment [9] deals with Adipocyte. Briefly: Inhibition of lipogenesis in mouse adipocytes isolated stromal vascular cells assessed as decrease in adiponectin mRNA expression measured after 24 hrs by RT-qPCR assay. In kind it is functional, cell-based. The method in brief: (§2)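 Stromal vascular cells from inguinal WAT of C57BL/6 mice, grown in DMEM/F12 + 10% FBS at 37 °C, 10% CO2. At confluence, induced 48 h with 5 μg/ml insulin, 1 μM dexamethasone, 0.5 mM isobutylmethylxanthine, then 6 days in 5 μg/ml insulin; fully differentiated day 8. Mature adipocytes exposed to inhibitor 24 h. Total RNA by Trizol, SYBR Green RT-qPCR; protein by western blot.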

Experiment [10] relates to Adipocyte. Briefly: Inhibition of lipogenesis in mouse adipocytes isolated stromal vascular cells assessed as decrease in C/EBPalpha mRNA expression measured after 24 hrs by RT-qPCR assay. In kind it is functional, cell-based. The method in brief:
as §2

The subject of experiment [11] is Mus musculus. Briefly: Inhibition of hepatic lipogenesis in C57BL/6 mouse supplemented with high fat diet assessed as decrease in total cholesterol level at 20 mg/kg/day, ip administered for 1 week. In kind it is functional, organism-based. As to conditions: time 1.0 weeks. The method in brief: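 Male C57BL/6 mice received ip A-485 at 20 mg·kg−1·day−1 for 7 days, versus vehicle. NCD mice were 8 weeks old. HFD mice had been on high-fat diet for 14 weeks from 5 weeks of age. Liver triglyceride and total cholesterol content was determined. n = 5–9; mean ± SEM.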

The subject of experiment [12] is Mus musculus. Kind of experiment: Inhibition of hepatic lipogenesis in C57BL/6 mouse supplemented with normal chow diet assessed as decrease in FAS protein expression at 20 mg/kg/day, ip administered for 1 week measured by western blot analysis. As to conditions: time 1.0 weeks. It is filed as functional, organism-based. The method in brief: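 Normal-chow male C57BL/6 mice, 8 weeks old, were injected ip at 20 mg·kg−1·day−1 daily for 7 days or given vehicle. Liver tissue was homogenized in lysis buffer, and FAS and ChREBP protein were assessed by western blot. n = 5–9.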

In experiment [13] the test system is Hepatocyte. Kind of experiment: Inhibition of glucogenesis in mouse primary hepatocytes stimulated with 100 uM 8-Br-cAMP assessed as decrease in PEPCK mRNA expression at 3 uM in presence of cAMP measured after 8 hrs by RT-qPCR assay. In kind it is functional, cell-based. In outline: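 Primary mouse hepatocytes treated with 3 μM compound and 100 μM 8-Br-cAMP for 8 h. Trizol RNA, SYBR Green RT-qPCR of the named transcript. Mean ± SEM, three independent experiments.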

Experiment [14] deals with Hepatocyte. Kind of experiment: Inhibition of glucogenesis in mouse primary hepatocytes stimulated with 100 uM 8-Br-cAMP assessed as decrease in glucose production at 3 uM in combination with 2 mM metformin. It is filed as functional, cell-based. In outline:
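Primary mouse hepatocytes pretreated with 100 nM dexamethasone for 16 h. Glucose production then measured in glucose-free DMEM with 1 mM pyruvate, 10 mM lactate and 0.25% BSA, in the presence of 100 μM 8-Br-cAMP, with 3 μM compound plus 2 mM metformin. Medium glucose assayed colorimetrically. Three independent experiments.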

The next experiment has as its system HepG2. Briefly: Inhibition of glucogenesis in human HepG2 cells stimulated with 8-Br-cAMP at 3 uM assessed as effect on change in TORC2/CREB interaction measured by coimmunoprecipitation analysis. It is filed as functional, cell-based. The method in brief: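 HepG2 cells treated with 3 μM compound. CREB association with CBP and TORC2 assessed by coimmunoprecipitation (antibody 2 h, protein A/G beads overnight at 4 °C) and western blot.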

The target of experiment [15] is CREB-binding protein/Histone acetyltransferase p300 (Homo sapiens) (UniProt Q09472+Q92793). Briefly: Inhibition of CBP/p300 in human HEK293T cells expressing HA-FOXO1 stimulated with 100 uM 8-Br-cAMP assessed as decrease in FOXO1 abundance in nucleus at 3 uM measured after 24 hrs by immunofluorescence analysis. In kind it is cell-based. To be noted: time 3.0 hrs, in the assay text read “3 hrs” for “24 hrs”. The method in brief:
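HEK293T cells transfected with HA-FOXO1 plasmid for 24 h, then treated 3 h with 3 μM compound and 100 μM 8-Br-cAMP. Staining steps: fixed in 10% formalin, permeabilized 0.1% Triton X100, blocked 5% BSA, anti-HA (1:200) overnight at 4 °C, FITC secondary, DAPI. Localization imaged by fluorescence microscopy.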

Experiment [16] relates to Hepatocyte. Briefly: Inhibition of glucogenesis in mouse primary hepatocytes stimulated with 100 uM 8-Br-cAMP assessed as decrease in PEPCK mRNA expression at 3 uM measured after 8 hrs by RT-qPCR assay.

Sequence of CREB-binding protein/Histone acetyltransferase p300 (Homo sapiens) (Q09472 whole entry, looked up): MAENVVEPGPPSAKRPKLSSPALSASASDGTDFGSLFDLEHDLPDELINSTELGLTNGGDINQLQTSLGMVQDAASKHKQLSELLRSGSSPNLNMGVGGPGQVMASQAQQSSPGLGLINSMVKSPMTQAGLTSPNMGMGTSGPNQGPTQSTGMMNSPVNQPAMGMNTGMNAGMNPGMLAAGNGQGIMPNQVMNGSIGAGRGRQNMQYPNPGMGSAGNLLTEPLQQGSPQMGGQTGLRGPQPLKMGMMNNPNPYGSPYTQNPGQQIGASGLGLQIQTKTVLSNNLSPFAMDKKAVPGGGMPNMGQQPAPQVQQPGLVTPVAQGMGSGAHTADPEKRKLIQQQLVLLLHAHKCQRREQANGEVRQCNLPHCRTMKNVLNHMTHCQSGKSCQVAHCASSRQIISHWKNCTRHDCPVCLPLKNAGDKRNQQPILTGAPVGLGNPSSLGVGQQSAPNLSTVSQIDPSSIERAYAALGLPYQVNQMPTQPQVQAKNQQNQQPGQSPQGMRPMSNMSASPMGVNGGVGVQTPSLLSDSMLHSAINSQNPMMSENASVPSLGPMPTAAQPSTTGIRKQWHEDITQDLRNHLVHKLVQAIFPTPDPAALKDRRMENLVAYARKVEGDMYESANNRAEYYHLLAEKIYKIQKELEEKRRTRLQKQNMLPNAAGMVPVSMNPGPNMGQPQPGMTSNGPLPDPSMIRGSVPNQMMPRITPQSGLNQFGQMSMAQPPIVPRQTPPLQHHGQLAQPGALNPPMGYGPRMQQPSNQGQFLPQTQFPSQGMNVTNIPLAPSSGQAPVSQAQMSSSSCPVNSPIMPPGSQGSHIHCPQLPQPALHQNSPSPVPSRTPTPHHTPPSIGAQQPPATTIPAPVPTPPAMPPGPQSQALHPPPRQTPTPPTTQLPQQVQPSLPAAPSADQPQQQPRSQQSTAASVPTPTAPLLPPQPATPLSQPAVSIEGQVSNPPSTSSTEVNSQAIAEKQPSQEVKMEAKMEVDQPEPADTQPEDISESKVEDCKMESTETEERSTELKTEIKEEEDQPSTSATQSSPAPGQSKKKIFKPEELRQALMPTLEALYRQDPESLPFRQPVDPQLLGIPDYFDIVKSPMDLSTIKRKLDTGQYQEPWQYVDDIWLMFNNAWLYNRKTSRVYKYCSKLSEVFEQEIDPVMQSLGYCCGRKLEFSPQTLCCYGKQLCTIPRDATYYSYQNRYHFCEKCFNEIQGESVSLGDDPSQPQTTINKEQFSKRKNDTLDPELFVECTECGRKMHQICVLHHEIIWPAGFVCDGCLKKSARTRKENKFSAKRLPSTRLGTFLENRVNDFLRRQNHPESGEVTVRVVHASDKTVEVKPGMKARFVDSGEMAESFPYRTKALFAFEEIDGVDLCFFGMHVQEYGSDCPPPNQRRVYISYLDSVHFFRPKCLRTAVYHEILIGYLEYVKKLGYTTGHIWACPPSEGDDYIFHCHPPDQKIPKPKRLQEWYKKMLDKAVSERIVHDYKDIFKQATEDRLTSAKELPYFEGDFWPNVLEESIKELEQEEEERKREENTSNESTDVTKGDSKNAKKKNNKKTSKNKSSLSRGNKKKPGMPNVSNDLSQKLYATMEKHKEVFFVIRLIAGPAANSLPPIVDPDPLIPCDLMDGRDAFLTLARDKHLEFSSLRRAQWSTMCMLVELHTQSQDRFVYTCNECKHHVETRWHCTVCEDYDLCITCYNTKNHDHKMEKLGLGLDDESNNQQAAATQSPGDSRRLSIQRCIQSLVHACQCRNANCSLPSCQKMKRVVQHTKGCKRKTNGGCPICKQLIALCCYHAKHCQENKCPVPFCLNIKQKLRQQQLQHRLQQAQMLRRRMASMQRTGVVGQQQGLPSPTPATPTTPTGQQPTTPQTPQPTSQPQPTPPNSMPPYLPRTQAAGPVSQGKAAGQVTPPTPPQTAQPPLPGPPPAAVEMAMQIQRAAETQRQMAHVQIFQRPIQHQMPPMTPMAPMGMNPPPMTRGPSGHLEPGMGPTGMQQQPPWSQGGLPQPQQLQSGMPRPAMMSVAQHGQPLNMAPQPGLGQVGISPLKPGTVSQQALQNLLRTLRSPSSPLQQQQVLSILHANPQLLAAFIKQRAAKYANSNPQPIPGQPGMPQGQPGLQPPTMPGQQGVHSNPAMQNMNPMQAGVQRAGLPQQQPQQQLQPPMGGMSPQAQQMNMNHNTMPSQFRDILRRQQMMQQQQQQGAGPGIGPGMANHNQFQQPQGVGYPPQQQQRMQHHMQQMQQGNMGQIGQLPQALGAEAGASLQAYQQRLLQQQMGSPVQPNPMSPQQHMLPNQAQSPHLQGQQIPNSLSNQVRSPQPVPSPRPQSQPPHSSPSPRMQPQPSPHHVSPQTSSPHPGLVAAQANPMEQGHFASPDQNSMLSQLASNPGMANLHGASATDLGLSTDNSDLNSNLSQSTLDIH
Sequence of CREB-binding protein/Histone acetyltransferase p300 (Homo sapiens) (Q92793 whole entry, looked up): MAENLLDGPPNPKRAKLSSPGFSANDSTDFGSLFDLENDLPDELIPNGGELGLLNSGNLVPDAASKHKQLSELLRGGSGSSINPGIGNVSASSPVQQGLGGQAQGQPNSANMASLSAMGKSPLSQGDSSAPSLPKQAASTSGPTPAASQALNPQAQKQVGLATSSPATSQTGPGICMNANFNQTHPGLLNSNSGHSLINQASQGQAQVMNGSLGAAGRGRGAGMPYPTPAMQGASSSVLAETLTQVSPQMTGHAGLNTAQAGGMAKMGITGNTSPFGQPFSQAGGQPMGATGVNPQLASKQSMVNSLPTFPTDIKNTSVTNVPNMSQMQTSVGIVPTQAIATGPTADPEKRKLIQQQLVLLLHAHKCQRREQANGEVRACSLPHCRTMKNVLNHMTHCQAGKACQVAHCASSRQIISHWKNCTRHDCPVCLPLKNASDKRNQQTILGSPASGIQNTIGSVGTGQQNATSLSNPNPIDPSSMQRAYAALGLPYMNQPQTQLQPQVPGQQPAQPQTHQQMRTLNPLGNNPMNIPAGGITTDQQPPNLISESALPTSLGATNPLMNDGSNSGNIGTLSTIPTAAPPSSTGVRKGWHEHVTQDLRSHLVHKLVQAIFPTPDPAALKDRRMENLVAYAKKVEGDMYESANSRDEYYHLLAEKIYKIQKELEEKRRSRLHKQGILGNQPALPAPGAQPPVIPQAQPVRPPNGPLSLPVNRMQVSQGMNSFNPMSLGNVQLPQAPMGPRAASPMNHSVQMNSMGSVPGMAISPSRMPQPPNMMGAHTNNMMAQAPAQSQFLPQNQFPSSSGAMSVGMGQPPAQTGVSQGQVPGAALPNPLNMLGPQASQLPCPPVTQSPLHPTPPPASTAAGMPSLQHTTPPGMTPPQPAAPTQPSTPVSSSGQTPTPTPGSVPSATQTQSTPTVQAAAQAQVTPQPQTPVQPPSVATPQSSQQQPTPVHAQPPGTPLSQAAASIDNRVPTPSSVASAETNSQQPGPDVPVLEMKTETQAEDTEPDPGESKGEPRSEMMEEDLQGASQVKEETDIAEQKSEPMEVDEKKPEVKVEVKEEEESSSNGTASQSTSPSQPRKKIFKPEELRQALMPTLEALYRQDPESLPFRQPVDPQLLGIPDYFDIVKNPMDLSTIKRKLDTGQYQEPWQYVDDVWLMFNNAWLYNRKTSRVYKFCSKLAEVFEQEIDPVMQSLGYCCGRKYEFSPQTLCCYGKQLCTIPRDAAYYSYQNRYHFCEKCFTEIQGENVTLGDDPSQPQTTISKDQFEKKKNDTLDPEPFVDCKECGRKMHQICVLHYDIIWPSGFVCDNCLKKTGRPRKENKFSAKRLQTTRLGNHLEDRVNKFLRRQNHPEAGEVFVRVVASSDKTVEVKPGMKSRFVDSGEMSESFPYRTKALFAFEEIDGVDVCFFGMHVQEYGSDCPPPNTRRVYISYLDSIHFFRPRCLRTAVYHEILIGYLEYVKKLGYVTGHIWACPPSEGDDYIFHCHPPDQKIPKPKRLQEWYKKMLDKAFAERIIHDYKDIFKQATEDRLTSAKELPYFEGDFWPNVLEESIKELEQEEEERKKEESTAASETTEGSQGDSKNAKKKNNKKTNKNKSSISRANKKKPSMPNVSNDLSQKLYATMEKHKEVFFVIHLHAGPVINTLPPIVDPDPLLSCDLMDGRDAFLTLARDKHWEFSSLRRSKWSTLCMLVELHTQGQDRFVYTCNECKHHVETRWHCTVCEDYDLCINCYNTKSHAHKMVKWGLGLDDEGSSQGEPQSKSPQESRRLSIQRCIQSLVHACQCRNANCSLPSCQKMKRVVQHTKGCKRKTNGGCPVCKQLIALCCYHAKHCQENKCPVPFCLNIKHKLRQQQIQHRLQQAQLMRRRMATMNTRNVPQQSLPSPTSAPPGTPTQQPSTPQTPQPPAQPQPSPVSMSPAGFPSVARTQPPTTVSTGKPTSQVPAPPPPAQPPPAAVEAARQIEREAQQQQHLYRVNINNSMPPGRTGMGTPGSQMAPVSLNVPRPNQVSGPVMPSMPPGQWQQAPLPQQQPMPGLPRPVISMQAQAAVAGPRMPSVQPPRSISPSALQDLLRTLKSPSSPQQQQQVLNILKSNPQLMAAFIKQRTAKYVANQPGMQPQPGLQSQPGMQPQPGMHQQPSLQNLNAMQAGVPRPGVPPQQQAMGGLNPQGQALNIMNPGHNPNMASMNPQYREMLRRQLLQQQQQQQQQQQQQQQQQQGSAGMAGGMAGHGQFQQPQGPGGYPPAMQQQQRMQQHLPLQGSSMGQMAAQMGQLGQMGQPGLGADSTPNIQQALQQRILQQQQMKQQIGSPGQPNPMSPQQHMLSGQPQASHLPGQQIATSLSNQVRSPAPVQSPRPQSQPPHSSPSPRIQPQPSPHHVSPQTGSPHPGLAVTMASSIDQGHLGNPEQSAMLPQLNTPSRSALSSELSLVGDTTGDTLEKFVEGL

Regarding `CNC(=O)Nc1ccc2c(c1)CCS21OC(=O)N(CC(=O)N(Cc2ccc(F)cc2)[C@@H](C)C(F)(F)F)C1=O` (some centres not stated), the outcome in the experiment with Mus musculus [1], in the experiment with Mus musculus [2] and in the experiment on Mus musculus [4] was inactive. In the experiment on Mus musculus [3], the outcome was Active. In addition, the inhibition entry with Mus musculus [5], in the experiment with Mus musculus [6] and with HepG2 was “inactive” throughout. The inhibition entry in the experiment on Mus musculus [7], in the experiment on Mus musculus [8], in the experiment with Adipocyte [9], with Adipocyte [10], in the experiment with Mus musculus [11] and in the experiment on Mus musculus [12] was “Active” each time. Besides, the inhibition entry (in the experiment on Hepatocyte [13]; with Hepatocyte [14]; in experiment [15]; in the experiment on Hepatocyte [16]) was “Active” in each case.
